Most compounds without a hit are left out; they make up all but 2.3% or so of the library.
TRPC6 inhibitor – mouse TRPC6 channel inhibitors, primary screen, cell-based, HEK293, membrane potential dye; ACh-evoked depolarization; stronger effect = lower value; B-score at 10 µM; 310,000 compounds, 1.1% hits; AID 2553, 2010;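 active = B-score under library mean minus 3 SD, initial fluorescence not abnormally high, positive integrated signal ratio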;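 note: B-score derived from integrated fluorescence ratio over the kinetic read; more negative B-score means stronger inhibition of depolarization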
TRPC4 PAM – positive allosteric modulators of TRPC4, primary screen, cell-based, mouse TRPC4beta, HEK293 mu-opioid, Fluo-4 calcium; Short transient receptor potential channel 4 (Mus musculus), Q9QUQ5; DAMGO EC20, Fluo-4 Ca2+ flux; stronger effect = higher value; B-score at 10 µM; 310,000 compounds, 0.42% hits; AID 2227, 2009;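 active = B-score of calcium response area above 5 SD of library B-scores, with initial fluorescence ratio within 5 SD of library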
Target sequence (Q9QUQ5 whole entry, looked up): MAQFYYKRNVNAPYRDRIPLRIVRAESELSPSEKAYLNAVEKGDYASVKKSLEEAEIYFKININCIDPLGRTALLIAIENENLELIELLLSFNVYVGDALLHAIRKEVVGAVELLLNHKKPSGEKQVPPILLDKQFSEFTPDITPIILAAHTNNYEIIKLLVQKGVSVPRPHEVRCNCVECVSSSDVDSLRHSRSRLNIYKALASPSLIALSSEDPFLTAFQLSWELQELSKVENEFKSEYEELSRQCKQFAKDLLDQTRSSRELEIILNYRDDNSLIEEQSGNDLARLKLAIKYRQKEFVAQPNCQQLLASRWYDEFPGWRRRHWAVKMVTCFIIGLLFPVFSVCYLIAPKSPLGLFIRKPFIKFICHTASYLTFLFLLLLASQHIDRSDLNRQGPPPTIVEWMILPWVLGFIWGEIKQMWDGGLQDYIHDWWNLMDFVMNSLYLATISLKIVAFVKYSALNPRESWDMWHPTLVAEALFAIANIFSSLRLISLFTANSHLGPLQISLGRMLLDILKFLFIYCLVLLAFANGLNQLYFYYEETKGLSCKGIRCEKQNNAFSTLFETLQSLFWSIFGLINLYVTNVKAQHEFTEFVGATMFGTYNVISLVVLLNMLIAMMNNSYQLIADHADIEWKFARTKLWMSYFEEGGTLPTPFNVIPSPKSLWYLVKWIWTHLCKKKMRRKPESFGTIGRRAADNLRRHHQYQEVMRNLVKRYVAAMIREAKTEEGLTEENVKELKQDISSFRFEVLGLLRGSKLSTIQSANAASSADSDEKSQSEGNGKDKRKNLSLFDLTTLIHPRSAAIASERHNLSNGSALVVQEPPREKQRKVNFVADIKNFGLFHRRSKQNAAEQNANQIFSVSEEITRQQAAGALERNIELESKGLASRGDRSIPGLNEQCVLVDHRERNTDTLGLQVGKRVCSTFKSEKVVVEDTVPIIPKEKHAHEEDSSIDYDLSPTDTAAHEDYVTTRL
TRPC6 act – mouse TRPC6 channel activators, primary screen, cell-based, HEK293, membrane potential dye; B-score at 10 µM; HEK293-TRPC6 membrane potential dye fluorescence; stronger effect = higher value; 310,000 compounds, 0.13% hits; Short transient receptor potential channel 6 (Mus musculus), Q61143;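 active = B-score of the integrated fluorescence ratio above library mean plus 3 SD, and starting fluorescence ratio within library mean plus 5 SD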;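 note: higher score means more depolarization so channel activation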
TRPC4 agonist – activators of mouse TRPC4 channel, primary screen, Fluo4 calcium, HEK293 TRPC4beta/mu-opioid cells. 310,000 compounds, 0.49% hits. Fluo4 calcium fluorescence; stronger effect = higher value. B-score at 10 µM. AID 2237, 2010;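 active = B-score above 5 SD of library B-scores, and initial fluorescence ratio not above library mean plus 5 SD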;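 note: positive B-score marks a calcium rise read as TRPC4 activation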
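Assay system: HEK293 cells stably co-expressing mouse TRPC4beta and mu-opioid receptor / Timing: Fluo4 dye loading 45 min at room temperature, 110 s recording / Signal: Fluo4 calcium-sensitive dye fluorescence, kinetic, 1 Hz baseline / Read-out: integrated baseline-normalised fluorescence ratio, converted to per-well B score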
TRPC4 inh – inhibitors of mouse TRPC4 channel, primary screen, Fluo4 calcium, HEK293 TRPC4beta/mu-opioid cells. B-score at 10 µM. DAMGO-evoked Fluo4 calcium flux; stronger effect = lower value. Short transient receptor potential channel 4 (Mus musculus), Q9QUQ5. 300,000 compounds, 0.39% hits;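 active = B-score over 3 SD under the library average, no early fluorescence shift, positive overall ratio signal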
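Assay system: HEK293 cells with stable TRPC4beta plus mu-opioid receptor expression; Probe or stimulus: DAMGO in two steps, submaximal then maximal; Dosing: single-point compound dosing; Measured by: Fluo4 calcium-dye fluorescence, kinetic read; Read-out basis: B score from integrated Fluo4 fluorescence ratio.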
Numbers stand for hits; i = inactive.

SMILES	TRPC6 inhibitor	TRPC4 PAM	TRPC6 act	TRPC4 agonist	TRPC4 inh
CCCc1c(O)nc(SCCN(CCC)CCC)[nH]c1=O	i	19	i	49	i
O=C(N/N=C/c1ccccc1[N+](=O)[O-])c1cnccn1	i	20	i	i	i
Cc1ccc(CNC(=O)CSc2nc(=O)n3cccc(C)c3n2)cc1	i	i	i	i	i
Clc1ccc(OCCn2ccnc2)c(Br)c1	i	21	i	i	i
CCN1CCN(Cc2c(C)[nH]c3ccc(OC)cc3c2=O)CC1	i	15	i	i	i
CC(C)(C)C(=O)N1CCN(c2ccc([N+](=O)[O-])cc2-n2cccc2)CC1	i	16	i	i	i
NC1=NC[C@H](Cc2ccc(O)cc2)N1CC1CCCCC1	i	i	i	76	i
Cc1nn(C(C)C(=O)NC2CCC(C)CC2)c(=O)c2nn(-c3ccccc3)c(C)c12 (stereo not drawn)	i	i	i	i	i
COc1ccccc1NC(=O)CSc1nnnn1-c1ccccc1F	i	i	i	73	i
COc1cccc(CNC(=O)C2CC(=O)N(C3CCCCC3)C2)c1 (stereo not drawn)	i	i	i	i	i
COc1ccc(-n2cc(CN(C)C(C)c3ccncn3)c(-c3cccc(F)c3)n2)cc1 (stereo not drawn)	i	i	i	i	-8
Cc1ccc(C)c2nc3sc(C(=O)O)cc3cc12	i	i	i	i	-7
CN(C)CCNc1ncnc2ccccc12	i	11	i	i	i
Cc1ccc(C2(CCNCc3ccc(N(C)C)cc3)CCOC(C(C)C)C2)cc1 (stereo not drawn)	i	i	i	111	i
COc1ccc(S(=O)(=O)N2CCN(C)CC2)cc1NC(=O)c1ccccc1C	i	i	i	i	i
CCOc1ccc(S(=O)(=O)N2CCCCC2)c(C)c1C	i	14	i	i	i
Cc1ccc2c(c1)C(c1ccccc1)N(C(=O)c1ccc3c(c1)OCO3)CC(=O)N2 (stereo not drawn)	i	i	i	i	i
COc1ccc2[nH]c(C(=O)N3CCNCC3)cc2c1OC	i	i	i	i	i
NC(=O)c1nsc(C(=O)N(c2ccc(F)cc2)C(C(=O)NCC2CCCO2)c2ccc3ncccc3c2)c1N (stereo not drawn)	i	i	i	i	i
CCCCNC(=O)N1CCCC(C(=O)c2cc(C)c(OC)c(C)c2)C1 (stereo not drawn)	i	i	i	i	i
COc1ccc(/C=C/CN2CCC(Oc3ccc(C(=O)N4CCCCC4)cc3)CC2)cc1	i	i	i	i	i
O=C(O)C1C2CCC(CC2)C1C(=O)N1CCN(Cc2ccc(F)cc2)CC1 (stereo not drawn)	i	i	i	87	i
COc1ccc(CNc2nc(-c3cccnc3)nn2C(=O)C(C)C)cc1	i	i	i	i	-5
CCN(CC(=O)NCc1ccc(Cl)cc1)C(=O)C1CCN(S(=O)(=O)c2ccc(OC)c(OC)c2)CC1	i	i	i	i	i
O=[N+]([O-])c1cc(C(F)(F)F)ccc1N1CCCNCC1	i	42	i	83	i
SMILES	TRPC6 inhibitor	TRPC4 PAM	TRPC6 act	TRPC4 agonist	TRPC4 inh
OCCNc1nc2ccccc2n1CCN1CCCCC1	i	i	i	i	-6
N=c1c2c(n(Cc3cccc(Cl)c3)c3c1CCC3)CCCC2	i	i	i	i	i
CNC(=S)N1CCN(C(c2ccccc2)c2ccccc2)CC1	i	i	i	50	-6
CCOC(=O)c1c(NC(=O)CC)sc2c1CCN(Cc1ccccc1)C2	i	i	i	i	i
CCCC[C@@H]1CNCCN1CCc1cccc(F)c1	i	i	i	i	i
CC(C)(C)c1csc(NC(=O)Cc2cccs2)n1	i	69	i	i	i
CN(CC(=O)NCc1ccccn1)S(=O)(=O)c1cc(Cl)ccc1Cl	i	i	i	i	i
C=CCN1C(=O)c2ccc(C(=O)N(C)CC(=O)Nc3cccc(F)c3)cc2C1=O	i	i	i	i	i
O=C(NCCc1c[nH]c2ccccc12)OCCCCOC(=O)NCCc1c[nH]c2ccccc12	i	i	i	i	i

Bioassay records deposited in PubChem BioAssay by Johns Hopkins Ion Channel Center.
